Test results: ChEMBL document CHEMBL5042553 (J Med Chem, 2022)
The source made the active and inactive calls. The rule behind the calls is not given here.

Tests used:
[1] = molecular target: T1, von Hippel-Lindau disease tumor suppressor/Histone deacetylase 3 (Homo sapiens, UniProt O15379+P40337); assay: Protac activity at VHL/HDAC3 in human HCT-116 cells assessed as induction of HDAC3 degradation at 1 to 10 uM incubated for 24 hrs by Western blot analysis; assay type: cell-based; conditions: dose 1-10 µM
Outline: (§1)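 HCT116 cells (37 °C, 5% CO₂) seeded for 24 h, then given DMSO or PROTAC (0.01–10 μM) in fresh medium for 2–48 h. Lysates made in Tris/NaCl/NP-40/Triton X-100 buffer with protease inhibitor; histones acid-extracted with 0.4 N H₂SO₄. 30 μg protein or 10 μL histone extract per lane run on 4–12% bis-Tris gels. Quantitative western blotting used IR-dye secondaries and band densitometry, referenced to DMSO; two independent biological replicates.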
Target sequence in this assay (O15379 whole entry, looked up): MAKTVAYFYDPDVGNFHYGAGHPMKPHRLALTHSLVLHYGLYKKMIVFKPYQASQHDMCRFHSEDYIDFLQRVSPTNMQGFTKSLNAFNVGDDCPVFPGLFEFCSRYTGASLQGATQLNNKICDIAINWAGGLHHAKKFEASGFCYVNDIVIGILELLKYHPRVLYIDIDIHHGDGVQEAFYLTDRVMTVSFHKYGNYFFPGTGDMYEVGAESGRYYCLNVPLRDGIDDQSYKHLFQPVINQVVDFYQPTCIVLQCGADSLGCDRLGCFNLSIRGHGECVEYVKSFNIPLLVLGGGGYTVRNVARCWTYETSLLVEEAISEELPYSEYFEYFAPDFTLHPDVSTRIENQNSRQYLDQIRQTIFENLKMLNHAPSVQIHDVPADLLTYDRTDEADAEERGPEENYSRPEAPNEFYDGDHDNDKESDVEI
Target sequence in this assay (P40337 whole entry, looked up): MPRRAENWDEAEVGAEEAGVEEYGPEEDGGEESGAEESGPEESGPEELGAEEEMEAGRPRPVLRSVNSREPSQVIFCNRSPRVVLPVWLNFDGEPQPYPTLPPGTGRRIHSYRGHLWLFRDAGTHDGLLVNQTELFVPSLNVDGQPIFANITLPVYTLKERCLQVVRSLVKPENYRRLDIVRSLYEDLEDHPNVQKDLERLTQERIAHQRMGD

[2] = molecular target: T2, von Hippel-Lindau disease tumor suppressor/Histone deacetylase 1 (Homo sapiens, UniProt Q13547+P40337); assay: Protac activity at VHL/HDAC1 in human HCT-116 cells assessed as induction of HDAC1 degradation at 1 to 10 uM incubated for 24 hrs by Western blot analysis; assay type: cell-based; conditions: dose 1-10 µM; outline: as §1
Target sequence in this assay (P40337 whole entry, looked up): as above
Target sequence in this assay (Q13547 whole entry, looked up): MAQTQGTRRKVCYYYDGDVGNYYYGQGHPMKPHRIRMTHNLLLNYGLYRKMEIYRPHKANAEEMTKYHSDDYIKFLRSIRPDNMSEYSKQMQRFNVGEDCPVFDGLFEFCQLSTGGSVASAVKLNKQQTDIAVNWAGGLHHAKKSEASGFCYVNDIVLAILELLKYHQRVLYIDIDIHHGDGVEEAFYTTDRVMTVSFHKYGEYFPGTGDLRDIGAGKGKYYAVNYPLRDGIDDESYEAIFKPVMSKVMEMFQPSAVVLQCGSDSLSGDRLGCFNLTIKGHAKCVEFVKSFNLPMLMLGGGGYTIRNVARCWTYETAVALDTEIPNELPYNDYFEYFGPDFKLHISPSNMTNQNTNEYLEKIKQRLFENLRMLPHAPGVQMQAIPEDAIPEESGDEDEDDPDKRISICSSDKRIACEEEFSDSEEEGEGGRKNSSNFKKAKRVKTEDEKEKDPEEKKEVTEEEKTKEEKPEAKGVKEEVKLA

[3] = molecular target: T3, von Hippel-Lindau disease tumor suppressor/Histone deacetylase 2 (Homo sapiens) (UniProt Q92769+P40337); assay: Protac activity at VHL/HDAC2 in human HCT-116 cells assessed as induction of HDAC2 degradation at 1 to 10 uM incubated for 24 hrs by Western blot analysis; assay type: cell-based; conditions: dose 1-10 µM; outline: as §1
[4] = molecular target: T1, von Hippel-Lindau disease tumor suppressor/Histone deacetylase 3; assay: Protac activity at VHL/HDAC3 in human HCT-116 cells assessed as induction of HDAC3 degradation at 10 uM incubated for 24 hrs by Western blot analysis; assay type: cell-based; outline: as §1
Target sequence in this assay (O15379 whole entry, looked up): as the sequence (O15379 whole entry, looked up) above
Target sequence in this assay (P40337 whole entry, looked up): as the sequence (P40337 whole entry, looked up) above

[5] = molecular target: T2, von Hippel-Lindau disease tumor suppressor/Histone deacetylase 1; assay: Protac activity at VHL/HDAC1 in human HCT-116 cells assessed as induction of HDAC1 degradation at 1 uM incubated for 24 hrs by Western blot analysis; assay type: cell-based; outline: as §1
Target sequence in this assay (P40337 whole entry, looked up): as above
Target sequence in this assay (Q13547 whole entry, looked up): as the sequence (Q13547 whole entry, looked up) above

[6] = molecular target: T2, von Hippel-Lindau disease tumor suppressor/Histone deacetylase 1; assay: Protac activity at VHL/HDAC1 in human HCT-116 cells assessed as induction of HDAC1 degradation incubated for 24 hrs by Western blot analysis; assay type: cell-based
Target sequence in this assay (Q13547 whole entry): as the sequence (Q13547 whole entry, looked up) above
Target sequence in this assay (P40337 whole entry): as the sequence (P40337 whole entry, looked up) above

[7] = Inhibition of HDAC2-CoREST-LSD1 (unknown origin) using Boc- (Ac)Lys-AMC as substrate preincubated for 1 hr followed by substrate addition and measured after 1 hr by fluorescent assay; parameters: species or system Homo sapiens
[8] = molecular target: T1, von Hippel-Lindau disease tumor suppressor/Histone deacetylase 3; assay: Protac activity at VHL/HDAC3 in human HCT-116 cells assessed as induction of HDAC3 degradation incubated for 24 hrs by Western blot analysis; assay type: cell-based
Target sequence in this assay (O15379 whole entry): as the sequence (O15379 whole entry, looked up) above
Target sequence in this assay (P40337 whole entry): as the sequence (P40337 whole entry, looked up) above

[9] = Inhibition of HDAC3-SMRT (unknown origin) using Boc- (Ac)Lys-AMC as substrate preincubated for 1 hr followed by substrate addition and measured after 1 hr by fluorescent assay; parameters: species or system Homo sapiens
[10] = system: HCT-116; assay: Cytotoxicity against human HCT-116 cells assessed as reduction in cell viability measured after 48 hrs by cell-titer glo assay; assay type: functional, cell-based
[11] = Inhibition of HDAC1-CoREST-LSD1 (unknown origin) using Boc- (Ac)Lys-AMC as substrate preincubated for 1 hr followed by substrate addition and measured after 1 hr by fluorescent assay; parameters: species or system Homo sapiens
[12] = system: HCT-116; assay: Induction of apoptosis in HCT-116 cells assessed as accumulation of cells in Sub-G1 phase at 10 uM measured after 48 hrs by flow cytometry analysis; conditions: Homo sapiens
[13] = molecular target: T1, von Hippel-Lindau disease tumor suppressor/Histone deacetylase 3; assay: Protac activity at VHL/HDAC3 in human HCT-116 cells assessed as induction of HDAC3 degradation at 10 uM measured after 36 to 48 hrs by Western blot analysis; assay type: cell-based; conditions: time 36-48 hrs; outline: as §1
Target sequence in this assay (O15379 whole entry, looked up): as the sequence (O15379 whole entry, looked up) above
Target sequence in this assay (P40337 whole entry, looked up): as the sequence (P40337 whole entry, looked up) above

[14] = system: HCT-116; assay: Induction of apoptosis in human HCT-116 cells assessed as accumulation of cells in Sub-G1 phase at 10 uM measured after 24 hrs by flow cytometry analysis
[15] = molecular target: T2, von Hippel-Lindau disease tumor suppressor/Histone deacetylase 1; assay: Protac activity at VHL/HDAC1 in human HCT-116 cells assessed as fold increase in H3K56ac at 10 uM measured after 8 hrs by Western blot analysis relative to control; assay type: cell-based; outline: as §1
Target sequence in this assay (P40337 whole entry, looked up): as above
Target sequence in this assay (Q13547 whole entry, looked up): as the sequence (Q13547 whole entry, looked up) above

[16] = molecular target: T2, von Hippel-Lindau disease tumor suppressor/Histone deacetylase 1; assay: Protac activity at VHL/HDAC1 in human HCT-116 cells assessed as induction of HDAC1 degradation at 1 uM measured upto 48 hrs by Western blot analysis; assay type: cell-based; conditions: time hrs <=48; outline: as §1
Target sequence in this assay (P40337 whole entry, looked up): as the sequence (P40337 whole entry, looked up) above
Target sequence in this assay (Q13547 whole entry, looked up): as the sequence (Q13547 whole entry, looked up) above

[17] = molecular target: T1, von Hippel-Lindau disease tumor suppressor/Histone deacetylase 3; assay: Protac activity at VHL/HDAC3 in human HCT-116 cells assessed as induction of HDAC3 degradation at 10 uM measured upto 24 hrs by Western blot analysis; assay type: cell-based; conditions: time hrs <=24; outline: as §1
Target sequence in this assay (O15379 whole entry, looked up): as the sequence (O15379 whole entry, looked up) above
Target sequence in this assay (P40337 whole entry, looked up): as the sequence (P40337 whole entry, looked up) above

[18] = molecular target: T3, von Hippel-Lindau disease tumor suppressor/Histone deacetylase 2 (Homo sapiens); assay: Protac activity at VHL/HDAC2 in human HCT-116 cells assessed as fold increase in H3K56ac at 10 uM measured after 8 hrs by Western blot analysis relative to control; assay type: cell-based; outline: as §1
[19] = molecular target: T3, von Hippel-Lindau disease tumor suppressor/Histone deacetylase 2 (Homo sapiens); assay: Protac activity at VHL/HDAC2 in human HCT-116 cells assessed as reduction in LSD1 level measured after 48 hrs by Western blot analysis; parameters: scale not given: the % may be the effect or the level left
[20] = molecular target: T1, von Hippel-Lindau disease tumor suppressor/Histone deacetylase 3; assay: Protac activity at VHL/HDAC3 in human HCT-116 cells assessed as induction of HDAC3 degradation at 1 uM measured after 4 hrs by Western blot analysis; assay type: cell-based; outline: as §1
Target sequence in this assay (O15379 whole entry, looked up): as the sequence (O15379 whole entry, looked up) above
Target sequence in this assay (P40337 whole entry, looked up): as the sequence (P40337 whole entry, looked up) above

[21] = molecular target: T2, von Hippel-Lindau disease tumor suppressor/Histone deacetylase 1; assay: Protac activity at VHL/HDAC1 in human HCT-116 cells assessed as induction of HDAC1 degradation at 10 uM measured after 4 hrs by Western blot analysis; assay type: cell-based; outline: as §1
Target sequence in this assay (P40337 whole entry, looked up): as above
Target sequence in this assay (Q13547 whole entry, looked up): as the sequence (Q13547 whole entry, looked up) above

[22] = molecular target: T1, von Hippel-Lindau disease tumor suppressor/Histone deacetylase 3; assay: Protac activity at VHL/HDAC3 in human HCT-116 cells assessed as induction of HDAC3 degradation at 1 uM measured after 15 hrs by Western blot analysis; assay type: cell-based; outline: as §1
Target sequence in this assay (O15379 whole entry, looked up): as the sequence (O15379 whole entry, looked up) above
Target sequence in this assay (P40337 whole entry, looked up): as the sequence (P40337 whole entry, looked up) above

[23] = molecular target: T2, von Hippel-Lindau disease tumor suppressor/Histone deacetylase 1; assay: Protac activity at VHL/HDAC1 in human HCT-116 cells assessed as reduction in LSD1 level measured after 48 hrs by Western blot analysis; parameters: scale not given: the % may be the effect or the level left
Target sequence in this assay (P40337 whole entry, looked up): as above
Target sequence in this assay (Q13547 whole entry, looked up): as the sequence (Q13547 whole entry, looked up) above

[24] = molecular target: T3, von Hippel-Lindau disease tumor suppressor/Histone deacetylase 2 (Homo sapiens); assay: Protac activity at VHL/HDAC2 in human HCT-116 cells assessed as induction of HDAC2 degradation at 10 uM measured after 4 hrs by Western blot analysis; assay type: cell-based; outline: as §1
[25] = molecular target: T3, von Hippel-Lindau disease tumor suppressor/Histone deacetylase 2 (Homo sapiens); assay: Protac activity at VHL/HDAC2 in human HCT-116 cells assessed as induction of HDAC2 degradation at 1 uM measured upto 48 hrs by Western blot analysis; assay type: cell-based; conditions: time hrs <=48; outline: as §1

T3 sequence (P40337 whole entry, looked up): as the sequence (P40337 whole entry, looked up) above
T3 sequence (Q92769 whole entry, looked up): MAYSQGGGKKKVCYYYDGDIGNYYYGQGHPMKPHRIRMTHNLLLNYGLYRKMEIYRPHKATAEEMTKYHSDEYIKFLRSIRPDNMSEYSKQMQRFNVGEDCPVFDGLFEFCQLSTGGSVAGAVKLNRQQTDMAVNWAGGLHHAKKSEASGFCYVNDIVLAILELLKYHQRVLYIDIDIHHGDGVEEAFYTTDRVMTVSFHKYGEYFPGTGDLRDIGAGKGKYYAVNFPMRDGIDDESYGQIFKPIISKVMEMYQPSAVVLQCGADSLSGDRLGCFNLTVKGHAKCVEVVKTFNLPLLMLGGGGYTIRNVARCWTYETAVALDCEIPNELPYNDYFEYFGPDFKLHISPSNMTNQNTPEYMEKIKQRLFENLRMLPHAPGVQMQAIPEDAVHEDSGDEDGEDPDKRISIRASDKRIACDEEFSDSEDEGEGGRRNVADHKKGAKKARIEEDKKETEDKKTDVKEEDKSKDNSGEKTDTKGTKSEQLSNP

Structure (SMILES)	Activity [1]	Activity [2]	Activity [3]	other results
Cc1ncsc1-c1ccc(CNC(=O)[C@@H]2C[C@@H](O)CN2C(=O)C(NC(=O)CCCCCCCCCCC(=O)Nc2ccc(C(=O)Nc3ccc(F)cc3N)cc2)C(C)(C)C)cc1 (single isomer, unassigned)	Active	–	–	–
Cc1ncsc1-c1ccc(CNC(=O)[C@@H]2C[C@@H](O)CN2C(=O)C(NC(=O)COCCOCCOCC(=O)Nc2ccc(C(=O)Nc3ccc(F)cc3N)cc2)C(C)(C)C)cc1 (single isomer, unassigned)	–	–	–	Activity [4]: Active
Cc1ncsc1-c1ccc(CNC(=O)[C@@H]2C[C@@H](O)CN2C(=O)[C@@H](NC(=O)COCCCCCCOCC(=O)Nc2ccc(C(=O)Nc3ccccc3N)cc2)C(C)(C)C)cc1	–	–	–	Activity [5]: inactive
CC(=O)NC(C(=O)N1C[C@H](O)C[C@H]1C(=O)NCc1ccc(-c2scnc2C)cc1OCCCCNC(=O)CCCCC(=O)Nc1ccc(C(=O)Nc2ccccc2N)cc1)C(C)(C)C (single isomer, unassigned)	–	Active	–	–
Cc1ncsc1-c1ccc(CNC(=O)[C@@H]2CC(O)CN2C(=O)[C@@H](NC(=O)COCCOCCOCCOCC(=O)Nc2ccc(C(=O)Nc3ccccc3N)cc2)C(C)(C)C)cc1 (single isomer, unassigned)	inactive	inactive	inactive	–
CC(=O)NC(C(=O)N1C[C@H](O)C[C@H]1C(=O)NCc1ccc(-c2scnc2C)cc1OCCCCCCCCCCCC(=O)Nc1ccc(C(=O)Nc2ccccc2N)cc1)C(C)(C)C (single isomer, unassigned)	–	–	–	DC50 [6]: 3.51 µM; IC50 [7]: 3.46 µM; DC50 [8]: 1.38 µM; IC50 [9]: 3.81 µM; Activity [10]: inactive; IC50 [11]: 1.51 µM
Cc1ncsc1-c1ccc(CNC(=O)[C@@H]2C[C@@H](O)CN2C(=O)[C@@H](NC(=O)COCCCCCCCCCOCC(=O)Nc2ccc(C(=O)Nc3ccccc3N)cc2)C(C)(C)C)cc1	–	–	–	Activity [5]: Active; Activity [12]: Active; Activity [13]: 50%; Activity [14]: Active; fold change (FC) [15]: 2; Activity [16]: Active; Activity [17]: inactive; fold change (FC) [18]: 2; Activity [19]: 40%; Activity [20]: Active; Activity [21]: Active; Activity [22]: Active; Activity [23]: 40%; Activity [24]: Active; Activity [25]: Active
Cc1ncsc1-c1ccc(CNC(=O)[C@@H]2C[C@@H](O)CN2C(=O)[C@@H](NC(=O)CCCCCCCCCCC(=O)Nc2ccc(C(=O)Nc3ccccc3N)cc2)C(C)(C)C)cc1	–	–	–	Activity [4]: Active
Cc1ncsc1-c1ccc(CNC(=O)[C@@H]2C[C@@H](O)CN2C(=O)[C@@H](NC(=O)CCCCCCCCCCC(=O)Nc2ccc(C(=O)Nc3cc(-c4cccs4)ccc3N)cc2)C(C)(C)C)cc1	–	inactive	inactive	–
Cc1ncsc1-c1ccc(CNC(=O)[C@@H]2C[C@@H](O)CN2C(=O)[C@@H](NC(=O)CCCCCCCC(=O)Nc2ccc(C(=O)Nc3cc(-c4cccs4)ccc3N)cc2)C(C)(C)C)cc1	–	inactive	inactive	–
CC(=O)NC(C(=O)N1C[C@H](O)C[C@H]1C(=O)NCc1ccc(-c2scnc2C)cc1OCCCCNC(=O)CCCCCCCC(=O)Nc1ccc(C(=O)Nc2ccccc2N)cc1)C(C)(C)C (single isomer, unassigned)	–	Active	–	–
Cc1ncsc1-c1ccc(CNC(=O)[C@@H]2C[C@@H](O)CN2C(=O)[C@@H](NC(=O)COCCOCCOCC(=O)Nc2ccc(C(=O)Nc3cc(-c4cccs4)ccc3N)cc2)C(C)(C)C)cc1	–	inactive	inactive	–
Cc1ncsc1-c1ccc(CNC(=O)[C@@H]2C[C@@H](O)CN2C(=O)[C@@H](NC(=O)COCCCCCCCCCOCC(=O)Nc2ccc(C(=O)Nc3ccc(F)cc3N)cc2)C(C)(C)C)cc1	–	–	–	Activity [5]: Active

Continued, in another order:

Activity [1]	Activity [2]	Activity [3]	Structure (SMILES)	other results
inactive	inactive	inactive	Cc1ncsc1-c1ccc(CNC(=O)[C@@H]2C[C@@H](O)CN2C(=O)[C@@H](NC(=O)COCCOCCOCC(=O)Nc2ccc(C(=O)Nc3ccccc3N)cc2)C(C)(C)C)cc1	–
–	Active	Active	Cc1ncsc1-c1ccc(CNC(=O)[C@@H]2C[C@@H](O)CN2C(=O)[C@@H](NC(=O)CCCCCCCCCCCCC(=O)Nc2ccc(C(=O)Nc3ccccc3N)cc2)C(C)(C)C)cc1	–
inactive	inactive	inactive	Cc1ncsc1-c1ccc(CNC(=O)[C@@H]2C[C@@H](O)CN2C(=O)[C@@H](NC(=O)CCCN2CCN(CCCC(=O)Nc3ccc(C(=O)Nc4ccccc4N)cc3)CC2)C(C)(C)C)cc1	–
inactive	Active	Active	Cc1ncsc1-c1ccc(CNC(=O)[C@@H]2C[C@@H](O)CN2C(=O)[C@@H](NC(=O)CCCCCCCCC(=O)Nc2ccc(C(=O)Nc3ccccc3N)cc2)C(C)(C)C)cc1	–
inactive	inactive	inactive	Cc1ncsc1-c1ccc(CNC(=O)[C@@H]2C[C@@H](O)CN2C(=O)[C@@H](NC(=O)COCCOCC(=O)Nc2ccc(C(=O)Nc3ccccc3N)cc2)C(C)(C)C)cc1	–
inactive	Active	Active	Cc1ncsc1-c1ccc(CNC(=O)[C@@H]2C[C@@H](O)CN2C(=O)[C@@H](NC(=O)CCCCCCCC(=O)Nc2ccc(C(=O)Nc3ccccc3N)cc2)C(C)(C)C)cc1	–
inactive	Active	Active	Cc1ncsc1-c1ccc(CNC(=O)[C@@H]2C[C@@H](O)CN2C(=O)[C@@H](NC(=O)CCCCCCCCCC(=O)Nc2ccc(C(=O)Nc3ccccc3N)cc2)C(C)(C)C)cc1	–
